LYP inh 2: inhibitors of human LYP (PTPN22) phosphatase. Q9Y2R2. recombinant LYP catalytic domain, DiFMUP fluorescence. inhibition, % at 2 µM. actives 0.21% (n = 96,000). AID 640;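 active means inhibition at 2 µM at or above a set limit, the screen mean plus 3 SD, cut at about 24% in these data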
Target sequence (Q9Y2R2 whole entry, looked up, the tested form may be a part): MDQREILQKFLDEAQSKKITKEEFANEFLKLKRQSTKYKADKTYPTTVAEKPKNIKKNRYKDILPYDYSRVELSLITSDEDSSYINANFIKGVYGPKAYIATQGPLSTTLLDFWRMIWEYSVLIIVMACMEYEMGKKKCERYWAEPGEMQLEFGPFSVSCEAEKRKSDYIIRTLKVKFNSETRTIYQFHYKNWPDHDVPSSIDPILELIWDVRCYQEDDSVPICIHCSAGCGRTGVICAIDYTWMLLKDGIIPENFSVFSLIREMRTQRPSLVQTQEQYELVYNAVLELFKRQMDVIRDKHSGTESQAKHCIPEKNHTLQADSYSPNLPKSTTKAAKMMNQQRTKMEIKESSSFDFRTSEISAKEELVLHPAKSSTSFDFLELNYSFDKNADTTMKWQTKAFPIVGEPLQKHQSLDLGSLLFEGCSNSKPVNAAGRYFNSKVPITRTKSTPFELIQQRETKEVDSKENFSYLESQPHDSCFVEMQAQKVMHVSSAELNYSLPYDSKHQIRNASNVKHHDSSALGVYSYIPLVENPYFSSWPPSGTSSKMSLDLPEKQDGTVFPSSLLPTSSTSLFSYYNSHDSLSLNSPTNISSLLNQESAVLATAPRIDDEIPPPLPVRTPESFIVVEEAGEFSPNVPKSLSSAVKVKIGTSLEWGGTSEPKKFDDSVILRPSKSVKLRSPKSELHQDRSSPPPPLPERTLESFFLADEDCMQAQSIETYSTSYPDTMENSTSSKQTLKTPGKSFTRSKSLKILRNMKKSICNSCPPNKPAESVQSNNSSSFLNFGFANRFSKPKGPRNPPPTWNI
HIV Rev-RRE inh: disrupts HIV-1 Rev binding to RRE RNA; inhibition, % at 8 µM; Rev peptide-RRE RNA binding, FRET; AID 704; P05866; actives 0.79% (n = 97,000);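 active means inhibition above the screen-wide mean plus 3 SD, cut at about 35% in these data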
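Test system – labelled RRE RNA duplex and labelled Rev peptide · Signal – fluorescein-to-Cy5 FRET, 480 nm excitation · Evaluation – % inhibition of FRET ratio versus controls · Benchmarks – DMSO low control, neomycin B high control · Incubation – 5 min RNA-compound premix plus 15 min binding step, 25 °C · Medium – HEPES pH 7.5 salt buffer with EDTA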
LYP act: activators of human LYP (PTPN22) phosphatase; Q9Y2R2; recombinant LYP, DiFMUP fluorescence; 0 = plate median, 100 = signal doubled; activation, % at 2 µM; actives 0.11% (n = 96,000);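 active means activation at 2 µM above a set limit, the mean plus 5 SD, cut at about 37% in these data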
PTK2B oligo ant: Pyk2 (human) oligomerization antagonism. Q14289. Q293 cells, Pyk2 FERM NanoBiT luminescence; hits give low values. z-score (the deposit names both 25 µM and 10 µM). actives 0.83% (n = 99,000);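 active means Z-score of -3 or lower, scaled per plate to the spread of control and sample wells; inactive means z-score above -3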;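 further: negative z-score means lost luminescence so less FERM oligomerization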
Hits are given with their value; . = inactive; / = no result given; [ ] = dose if it differs, or a comment. Sampled rows, rich in hits. Any-hit rate of the full collection: about 1.8%.

SMILES	LYP inh 2	HIV Rev-RRE inh	LYP act	PTK2B oligo ant
COc1ccc(/C=C2/C(=O)N=C(N)N2C)cc1OC	.	.	.	.
O=C(CSc1nnnn1-c1cccnc1)NCc1cccs1	.	.	.	.
CCCc1nc2ccccc2c(C(=O)OCC(=O)Nc2ccc(S(=O)(=O)N3CCOCC3)cc2)c1CC	.	.	.	-4.5
CSc1ccccc1NC(=O)COc1ccccc1Cl	.	.	.	.
CCC(=O)Oc1c(-c2ccccc2)c2nc3ccccc3nc2c2ccccc12	.	112[fluorescence artefact?]	.	/
O=C(Nc1ccc2c(c1)OCO2)c1cnn2cccnc12	.	.	.	.
CCOC(=O)c1c(N2C(=O)C3C4C=CC(O4)C3C2=O)sc2c1CCCC2 (configuration not stated)	.	.	.	.
Clc1cc(Cl)cc(CSc2nnc(-c3sccc3-n3cccc3)o2)c1	.	.	.	.
O=C(Nc1ccc2c(c1)N(Cc1ccccc1)C(=O)c1ccccc1S2)NC1CC1	.	.	.	-3.1
COc1ccc2nc(NC(=S)N(C)C)sc2c1	.	.	.	.
Cc1cc(SCC(=O)c2cc3ccccc3o2)nc2ccccc12	.	46	.	.
CC(=O)C(N=Nc1ccccc1)(Sc1nnc(-c2ccccc2)n1-c1ccccc1)C(C)=O	.	.	.	-3.1
O=C1CN(C(=O)c2ccccc2)c2ccccc2N1	.	.	.	.
Nc1cc(N)nc(SCC(=O)Nc2ccccc2)n1	.	.	.	.
CCO/C(C)=C1\C(=O)N(CC)c2ccccc21	.	.	.	.
O=C(O)c1ccccc1C1=Nc2ccc(O)cc2Oc2cc(O)ccc21	.	78	.	.
Fc1ccc(C(CCCn2nnc(-c3cccnc3)n2)c2ccc(F)cc2)cc1	.	.	.	-3.7
CCC(C)NC(=O)C1CCN(S(=O)(=O)c2ccc(OC)cc2)CC1 (configuration not stated)	.	.	.	.
CCOc1cc(/C=C2\SC(=S)N(Nc3ccccc3)C2=O)ccc1O	.	.	.	-3.6
O=C(c1ccc2c(c1)OCO2)N(c1ccccc1)C1C=CS(=O)(=O)C1 (configuration not stated)	.	.	.	.
CCOC(=O)C1=C(C)NC(C)=C(C(=O)OCC)C1C(=O)O	.	.	.	.
N#C/C(=C(/O)COC(=O)CCc1ccc(S(=O)(=O)N2CCOCC2)cc1)c1nc2ccccc2[nH]1	.	45	.	.
Cc1nn(-c2ccccc2)c(C)c1/C=N/NC(=O)c1cc(-c2ccccc2)n[nH]1	.	.	.	-3
CCc1c(C#N)c(SCCC(=O)Nc2cccc(OC)c2)nc2c1C(=O)CC(C)(C)C2	.	.	.	.
O=C1CC(C2CCCO2)C(=O)N1c1ccccc1 (configuration not stated)	.	.	.	.
SMILES	LYP inh 2	HIV Rev-RRE inh	LYP act	PTK2B oligo ant
CCn1cc(C(=O)NCCCN2CCC(C)CC2)c2cc(OC)c(OC)cc2c1=O	.	.	.	/
CCCc1nc2ccccc2c(C(=O)OCC(=O)NCc2ccco2)c1CC	.	.	.	.
O=[N+]([O-])c1ccc2nc(-c3ccc(Cl)cc3)n(OCc3ccccc3)c2c1	.	.	.	-3.1
CC(NC(=O)CSc1ncccn1)c1ccccc1 (configuration not stated)	.	.	.	.
C=CCc1ccccc1OCC(O)CN(CC)CC (configuration not stated)	.	.	.	.
COc1cc(S(=O)(=O)N2CCN(c3ccccc3F)CC2)ccc1Cl	/	/	/	-3
CCOc1ccc2cc(/C=C/C(=O)c3ccco3)c(Cl)nc2c1	.	53	.	.
N#CCSc1nc(Nc2ccc3c(c2)OCO3)c2ccccc2n1	.	.	.	-4.2
CCOc1ccc(N2C(=O)C(Cl)=C(Nc3ccccc3O)C2=O)cc1	.	37	.	.
CCCC1(C(=O)OC)NC(c2cccc(F)c2)C2C(=O)N(CC)C(=O)C21 (configuration not stated)	/	/	/	.
O=C1S/C(=C/c2ccc(N3CCOCC3)o2)C(=O)N1Cc1c(F)cccc1Cl	.	126[fluorescence artefact?]	.	.
COc1ccc(OC)c(NC(=O)C2=C(C)Nc3ncnn3C2c2cccs2)c1 (configuration not stated)	/	/	/	.
Cc1cccc(N(C(=O)c2ccc(Cl)cc2)C2CS(=O)(=O)CC2OC(=O)c2ccc(Cl)cc2)c1 (configuration not stated)	25	.	.	.
c1cncc(-c2nc(N3CCOCC3)c3ccccc3n2)c1	.	.	.	.
COc1ccc(C(=O)Nc2ccc(S(=O)(=O)N3CCc4ccccc43)cc2)cc1	.	.	.	-3.1
O=C1C2C(C(=O)N1CCc1ccccc1)C1C=CC2C12CC2 (configuration not stated)	45	.	.	.
Nc1nc2n(n1)C(c1cccs1)CC(c1ccc(Br)cc1)N2 (configuration not stated)	.	.	.	-3.2
O=C(CN(c1ccc(F)cc1)S(=O)(=O)c1ccc2c(c1)OCCO2)NCc1ccccn1	.	.	.	.
CCOC(=O)C1=C(C)S/C(=C\N(C)C)C1=O	.	.	.	.
O=C(Nc1ccc2oc(-c3cccc4ccccc34)nc2c1)c1ncn[nH]1	52	.	.	.
CC(C)N1CC=C2C(C#N)=C(N)C(C#N)(C#N)C(c3ccccc3)C2C1 (configuration not stated)	.	91[fluorescence artefact?]	.	.
Cc1c(-n2cc(C(=O)c3ccccc3O)cc(C#N)c2=O)c(=O)n(-c2ccccc2)n1C	.	57	.	.
CC(C)C(=O)Nc1cccc(C(=O)Nc2nccs2)c1	.	.	.	.
CN1CCCc2cc3c(C(F)(F)F)cc(=O)oc3nc21	.	71	.	.
CN(C)C(=O)COc1ccc2ccc(=O)oc2c1	.	.	.	.
SMILES	LYP inh 2	HIV Rev-RRE inh	LYP act	PTK2B oligo ant
Cc1ccccc1N1C(=O)c2cccc3c(N(C)CCO)ccc(c23)C1=O	.	125[fluorescence artefact?]	.	.
c1ccc(CNc2ccc3c(c2)ncn3C2CCCCC2)nc1	.	.	.	.
CCN(CC)c1ccc(/C=c2\sc3nnc(-c4ccccc4Cl)n3c2=O)cc1	.	134[fluorescence artefact?]	.	.
CCOc1ccc(-c2nc(S(=O)(=O)c3ccccc3)c(NCc3cccnc3)o2)cc1	.	.	.	-3.3
N#Cc1ccccc1CN1C(=O)S/C(=C/c2cccn2-c2ccc(C(=O)O)cc2)C1=O	.	.	.	-3.2
Cc1ccc2c(c1)SC1=NC(c3ccccc3)(C(F)(F)F)NC(=O)N12 (configuration not stated)	.	.	.	/
O=C(Nc1ccc(N2CCN(C(=O)c3ccco3)CC2)c(Cl)c1)c1cc2ccccc2o1	.	.	.	-3.1
COC(=O)C1=[N+]([O-])OC(C(=O)OC)C1c1c[nH]c2ccccc12 (configuration not stated)	.	.	.	.
O=C(N/N=C/c1cccc([N+](=O)[O-])c1)c1cc2c(ccc3ccccc32)o1	35	.	.	.
N/C(=N\OC(=O)Cc1cccs1)c1ccc([N+](=O)[O-])cc1	/	/	/	.
c1ccc(CNc2ncnc3c2oc2ccccc23)nc1	.	.	.	.
CCCN1C(=O)/C(=C/c2c(NCCCOCC)nc3c(C)cccn3c2=O)SC1=S	.	76	.	.

Source: PubChem (several laboratories)
